Values after ≈ are worked out from the molar mass of the structure shown.
How the values were obtained:
S. aureus ATCC 29213 [1] = assay: MIC, broth microdilution; assay type: cell-based; conditions: Staphylococcus aureus, ATCC29213, read-out: Minimum inhibitory concentration (MIC), S. aureus ATCC 29213
Method in brief: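 Broth microdilution following CLSI guidelines. Strain grown in Mueller–Hinton broth with shaking at 37 °C for about 5 h, then diluted to ~10^5 CFU mL−1 in wells. Test compound serially diluted over 0.05–256 μg mL−1, and plates incubated 37 °C for 18 h. MIC taken as the lowest concentration with no visible growth. Run in triplicate.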

S. aureus MRSA2 = assay: MIC, broth microdilution; assay type: cell-based, Staphylococcus aureus; conditions: for MIC: Staphylococcus aureus, MRSA2, read-out: Minimum inhibitory concentration (MIC), S. aureus MRSA2
Method in brief: (§1)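 Broth microdilution per CLSI. Strains were grown in Mueller–Hinton broth on a shaker at 37 °C for about 5 h, then diluted to ~10^5 CFU mL−1. Test compound was serially diluted (0.05–256 μg mL−1), and plates were incubated at 37 °C for 18 h. MIC is the lowest concentration with no visible growth. Run in triplicate.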

E. coli ATCC 25922 = assay: MIC, broth microdilution; assay type: cell-based, Escherichia coli; conditions: 16–24 h
Method in brief: as §1

B. subtilis ATCC6633 = assay: MIC, broth microdilution; assay type: cell-based
Method in brief: as §1

B. cereus CMCC63303 = assay: MIC, broth microdilution; assay type: cell-based
Method in brief: as §1

[2] = test system: L. monocytogenes CICC21662; assay: MIC, broth microdilution; assay type: cell-based
Method in brief: as §1

E. faecalis ATCC29212 = assay: MIC, broth microdilution; assay type: cell-based
Method in brief: as §1

S. aureus LN38 = assay: MIC, broth microdilution; assay type: cell-based, Staphylococcus aureus
Method in brief: as §1

Cytotoxicity assay [3] = assay type: cell-based; conditions: human, HK-2 cells
Cytotoxicity assay [4] = assay type: cell-based; conditions: human, LO2 cells
rabbit red blood cells = assay: Hemolysis assay; assay type: cell-based
Method in brief: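 Test compound in PBS was mixed 1:1 with 4% defibrinated rabbit erythrocytes in PBS (final 2–256 μg mL−1) at 37 °C. Cells were pelleted (1000×g, 5 min) and supernatant absorbance read at 490 nm. Hemolysis % = (sample − PBS)/(Triton − PBS), with 1% Triton X-100 as positive and sterile PBS as negative reference. Triplicate.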

S. aureus ATCC 29213 [5] = assay: Time-killing kinetics; assay type: cell-based, Staphylococcus aureus
S. aureus ATCC 29213 [6] = assay: Drug resistance study; assay type: cell-based, Staphylococcus aureus; conditions: sub-MIC passage 28 days
S. aureus MRSA2 biofilm = assay: Biofilm formation inhibition; assay type: cell-based, Staphylococcus aureus; conditions: 64 μg mL^−1 (8 × MIC)
Method in brief: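 S. aureus MRSA2 was diluted 1:100 in TSB with 1% (w/v) glucose and incubated with test compound (256–2 μg mL−1) for 24 h at 37 °C; DMSO-matched controls. Wells were rinsed with PBS three times, air-dried, stained with 0.1% crystal violet for 15 min, destained with 95% ethanol and read at 595 nm. Inhibition % = (ODcontrol − ODsample)/ODcontrol × 100. Triplicate.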

[7] = test system: S. aureus MRSA2 mature biofilm; assay: Mature biofilm eradication; assay type: cell-based, Staphylococcus aureus; conditions: 128 μg mL^−1 (16 × MIC), 24 hours treatment
[8] = test system: TNF-α in LPS-stimulated RAW 264.7 macrophages; assay: TNF-α release, LPS-stimulated macrophages; assay type: cell-based
[9] = test system: IL-6 in LPS-stimulated RAW 264.7 macrophages; assay: IL-6 secretion, LPS-stimulated macrophages; assay type: cell-based; conditions: Mus musculus, RAW264.7, read-out: inhibition of IL-6 secretion
Method in brief: (§2)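 RAW 264.7 cells (5 × 10^4 per well) were allowed to adhere overnight in DMEM with 10% FBS. Cells were pretreated with test compound for 2 h, then stimulated with LPS (e.g., 100 ng mL−1) for 24 h at 37 °C, 5% CO2. IL-6 and IL-1β in culture supernatants were measured by ELISA. Vehicle controls (e.g., 0.1% DMSO); ≥3 biological replicates.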

[10] = test system: IL-1β in LPS-stimulated RAW 264.7 macrophages; assay: IL-1β production, LPS-stimulated macrophages; assay type: cell-based; conditions: Mus musculus, RAW264.7, read-out: inhibition of IL-1β production
Method in brief: as §2

[11] = test system: NO in LPS-stimulated RAW 264.7 macrophages; assay: Nitric oxide production, LPS-stimulated macrophages; assay type: cell-based; conditions: 128 μg mL^−1
Method in brief: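 Murine RAW 264.7 macrophages (5 × 10^4 per well, DMEM with 10% FBS) were allowed to adhere overnight. Cells were pretreated with test compound for 2 h, then exposed to LPS (e.g., 100 ng mL−1) for 24 h at 37 °C under 5% CO2. Nitric oxide in culture supernatants was measured with a commercial detection kit. Vehicle controls (e.g., 0.1% DMSO); ≥3 biological replicates.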

S. aureus ATCC 29213 [12] = assay: Membrane permeability assay; assay type: cell-based, Staphylococcus aureus; conditions: 4 × MIC (32 μg mL^−1); 2 hours
S. aureus ATCC 29213 [13] = assay: Membrane potential assay; assay type: cell-based, Staphylococcus aureus
Method in brief: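 S. aureus ATCC 29213 was grown overnight, brought to log phase (OD600 = 0.4), pelleted and resuspended in PBS at 10^6–10^7 CFU mL−1. Cells were exposed to test compound or 10 μM CCCP (depolarization control) for 15 min at room temperature in the dark. DiOC2(3) (BacLight kit) was then added for 30 min under the same conditions; red/green fluorescence ratio recorded. Triplicate.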

S. aureus ATCC 29213 [14] = assay: Protein leakage; assay type: cell-based, Staphylococcus aureus; conditions: increasing concentrations (1 ×, 4 ×, 16 × MIC); 4 h
Method in brief: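 After centrifugation (12 000×g, 10 min, 4 °C) and 0.22 μm filtration, supernatant protein was determined by BCA assay at 562 nm. Vehicle controls; technical triplicates.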

S. aureus ATCC 29213 [15] = assay: DNA leakage; assay type: cell-based, Staphylococcus aureus; conditions: increasing concentrations (1 ×, 4 ×, 16 × MIC); 4 h
Method in brief: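 Cells were pelleted (12 000×g, 10 min, 4 °C) and the supernatant passed through a 0.22 μm filter. Extracellular DNA was measured as A260 by microvolume spectrophotometry. Vehicle controls; technical triplicates.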

[16] = Plasma protein binding, equilibrium dialysis; assay type: in vitro ADME; conditions: Sprague-Dawley, rat
Method in brief: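 Equilibrium dialysis: bags holding 0.5 mL of blank Sprague–Dawley rat plasma were placed in 40 mL of PBS containing test compound at 30 μM. Incubation was 24 h at 37 °C with shaking at 100 rpm. Both compartments were assayed by HPLC. Binding % = (A − B)/A, where A is the total concentration inside the bag and B the free concentration in the dialysate. Nonspecific binding controls; triplicate.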

CCN(CC)c1ccc(C=NNC(=O)c2ccncc2)c(O)c1 [D2, N′-(4-(diethylamino)-2-hydroxybenzylidene)isonicotinohydrazide]
MIC (S. aureus ATCC 29213 [1]): > 256 µg/mL
MIC (S. aureus MRSA2): > 256 µg/mL

CCN(CC)c1ccc(C=Nc2cc(C)c(Br)cn2)c(O)c1 [D10, 2-(((5-bromo-4-methylpyridin-2-yl)imino)methyl)-5-(diethylamino)phenol]
MIC (S. aureus ATCC 29213 [1]): > 256 µg/mL
MIC (S. aureus MRSA2): > 256 µg/mL

CCN(CC)c1ccc(C=NNC(=O)c2ccccc2)c(O)c1 [D1, N′-(4-(diethylamino)-2-hydroxybenzylidene)benzohydrazide]
MIC (S. aureus ATCC 29213 [1]): > 256 µg/mL
MIC (S. aureus MRSA2): > 256 µg/mL

CCN(CC)c1ccc(C=NNC(=O)c2ccc(C)cc2)c(O)c1 [D3, N′-(4-(diethylamino)-2-hydroxybenzylidene)-4-methylbenzohydrazide]
MIC (S. aureus ATCC 29213 [1]): > 256 µg/mL
MIC (S. aureus MRSA2): > 256 µg/mL

CCN(CC)c1ccc(C=NNC(=O)c2ccccn2)c(O)c1 [D5, N′-(4-(diethylamino)-2-hydroxybenzylidene)picolinohydrazide]
Minimum inhibitory concentration (MIC), E. coli ATCC 25922 (E. coli ATCC 25922): >256 µg/mL
MIC (S. aureus MRSA2): 8 µg/mL (≈ 25.6 µM)
activity against B. subtilis ATCC6633 (B. subtilis ATCC6633): 16
activity against B. cereus CMCC63303 (B. cereus CMCC63303): 8
activity against L. monocytogenes CICC21662 [2]: 8
activity against E. faecalis ATCC29212 (E. faecalis ATCC29212): 8
activity against S. aureus LN38 (S. aureus LN38): 16
viability at 24 h, 256 μg mL^−1 (Cytotoxicity assay [3]): > 85%
viability at 24 h, 256 μg mL^−1 (Cytotoxicity assay [4]): > 85%
hemolysis at 256 μg mL^−1 (rabbit red blood cells; 256 μg mL^−1): no significant hemolysis
hemolytic activity against rabbit RBCs (rabbit red blood cells; 2 to 256 μg mL^−1, 4% rabbit RBCs, 37 °C): no hemolytic activity
time to complete eradication of bacteria (S. aureus ATCC 29213 [5]; 8 × MIC): ≤ 10 h
eradication of bacterial colonies (S. aureus ATCC 29213 [5]; S. aureus ATCC 29213, 8 × MIC (64 μg mL^−1), within 10 hours): > 99.9%
increase of MIC after serial passage (S. aureus ATCC 29213 [6]): 16 fold
suppression of biofilm formation (S. aureus MRSA2 biofilm): > 95%
clearance of mature biofilms [7]: > 95%
lowest concentration at which TNF-α suppression emerges ([8]; LPS-stimulated RAW 264.7): 8 µg/mL
inhibition at 128 µg/mL ([8]; Mus musculus, RAW264.7, read-out: inhibition of TNF-α release): 40%
inhibition at 128 µg/mL [9]: 46%
inhibition at 128 µg/mL [10]: 39%
reduction of nitric oxide (NO) synthesis [11]: 53%
membrane permeabilization (PI uptake) (S. aureus ATCC 29213 [12]): near-complete PI uptake
membrane depolarization (DiOC2(3) red/green fluorescence ratio) (S. aureus ATCC 29213 [13]): significant decrease
leakage of proteins into culture medium (S. aureus ATCC 29213 [14]): dose-dependent efflux
leakage of DNA into culture medium (S. aureus ATCC 29213 [15]): dose-dependent efflux
fraction unbound at 24 h, 30 μM [16]: 0.134

CCN(CC)c1ccc(C=O)c(O)c1 [C, 4-(diethylamino)-2-hydroxybenzaldehyde]
MIC (S. aureus ATCC 29213 [1]): > 256 µg/mL
MIC (S. aureus MRSA2): > 256 µg/mL
Minimum inhibitory concentration (MIC), S. aureus MRSA2 (S. aureus MRSA2; clinically isolated methicillin-resistant S. aureus MRSA2, 16–24 h): >256 µg/mL
activity against B. subtilis ATCC6633 (B. subtilis ATCC6633): >256
activity against B. cereus CMCC63303 (B. cereus CMCC63303): >256
activity against L. monocytogenes CICC21662 [2]: >256
activity against E. faecalis ATCC29212 (E. faecalis ATCC29212): >256
activity against S. aureus LN38 (S. aureus LN38): >256

CCN(CC)c1ccc(C=Nc2cc(C)ccc2O)c(O)c1 [D9, 2-((4-(diethylamino)-2-hydroxybenzylidene)amino)-4-methylphenol]
MIC (S. aureus ATCC 29213 [1]): > 256 µg/mL
MIC (S. aureus MRSA2): > 256 µg/mL

CN[C@H](CC(C)C)C(=O)N[C@H]1C(=O)N[C@@H](CC(N)=O)C(=O)N[C@H]2C(=O)N[C@H]3C(=O)N[C@H](C(=O)N[C@H](C(=O)O)c4cc(O)cc(O)c4-c4cc3ccc4O)[C@H](O)c3ccc(c(Cl)c3)Oc3cc2cc(c3O[C@@H]2O[C@H](CO)[C@@H](O)[C@H](O)[C@H]2O[C@H]2C[C@](C)(N)[C@H](O)[C@H](C)O2)Oc2ccc(cc2Cl)[C@H]1O [Vancomycin]
MIC (S. aureus ATCC 29213 [1]): 1 µg/mL (≈ 0.69 µM)
MIC (S. aureus MRSA2): 2 µg/mL (≈ 1.38 µM)
activity against B. subtilis ATCC6633 (B. subtilis ATCC6633): 1
activity against B. cereus CMCC63303 (B. cereus CMCC63303): 1
activity against L. monocytogenes CICC21662 [2]: 1
activity against E. faecalis ATCC29212 (E. faecalis ATCC29212): 2
activity against S. aureus LN38 (S. aureus LN38): 1

Source: article PMC12462367 (RSC Advances, 2025)
